The subject of experiment [1] is MDA-MB-231. Kind of experiment: Cytotoxicity against human MDA-MB-231 cells incubated for 72 hrs by MTT assay. The class given is functional, cell-based. The conditions noted are these: MDA-MB-231, 72 h. Summed up:
(§1)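 Exponentially growing human tumour cells exposed 72 h to compounds formulated in DMSO; survival read by MTT; dose–response curves over 0.001–100 μM; IC50 taken from curves.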
(Tetrazolium dyes change colour on reduction, which living cells bring about.)

The next experiment concerns HepG2. Kind of experiment: Cytotoxicity against human HepG2 cells incubated for 48 hrs by CCK-8 assay. The format is functional, cell-based. The conditions noted are these: HepG2, 48 h. In outline:
(§2)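 Growing human tumour cells exposed to compounds for 48 h; viability read by CCK-8; IC50 determined.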

A short description of experiment [2]: Cytotoxicity against human PC3 cells incubated for 72 hrs by MTT assay. The format is functional, cell-based. Particulars: PC-3, 72 h. Summed up: as §1
Experiment [3] in a line: Cytotoxicity against human H460 cells incubated for 48 hrs by CCK-8 assay. The class given is functional, cell-based. Particulars: NCI-H460, 48 h. In outline:
as §2

The nature of experiment [4]: Cytotoxicity against human PC3 cells assessed as inhibition of cell survival upto 100 uM incubated for 72 hrs by MTT assay relative to control. The class given is functional, PC-3. In outline:
as §1

Experiment [5] has as its system MDA-MB-231. Kind of experiment: Cytotoxicity against human MDA-MB-231 cells assessed as inhibition of cell survival upto 100 uM incubated for 72 hrs by MTT assay relative to control. The format is functional. Summed up:
as §1

A further experiment deals with A549. Kind of experiment: Cytotoxicity against human A549 cells. The format is functional, cell-based.
Experiment [6] can be described thus: Cytotoxicity against human HCT116 cells assessed as decrease in cell protein incubated for 48 hrs. The class given is functional, cell-based. Particulars: HCT-116, 48 h.

The text below walks through data of ChEMBL document CHEMBL3734706, “Syntheses and biological evaluation of C-3'-N-acyl modified taxane analogues from 1-deoxybaccatin-VI” (Eur J Med Chem, 2015).

By IC50 is commonly meant the midpoint of a concentration-inhibition curve. In the case of `COc1ccc(C(=O)N[C@@H](c2ccccc2)[C@@H](O)C(=O)O[C@H]2CC3[C@@H](OC(=O)c4ccccc4)[C@@H]4[C@]5(OC(C)=O)CO[C@@H]5C[C@H](O)[C@@]4(C)[C@@H](O)[C@H](O)C(=C2C)C3(C)C)cc1` (stereo not given in full), the IC50 with MDA-MB-231 [1] is below 1 nM; in the experiment on HepG2 it was 567 nM; in experiment [2] it was 10 nM; in experiment [3] it was 199 nM. In addition, the “inhibition (INH)” value (in experiment [4]; in the experiment with MDA-MB-231 [5]) was 90% each time.
Take `CC(=O)O[C@@]12CO[C@@H]1C[C@H](O)[C@]1(C)[C@@H]2[C@H](OC(=O)c2ccccc2)C2C[C@H](OC(=O)[C@H](O)[C@@H](NC(=O)c3cccs3)c3ccccc3)C(C)=C([C@@H](O)[C@@H]1O)C2(C)C` (stereo not given in full): the results for the IC50 (in the experiment with MDA-MB-231 [1]; in experiment [2]) were 1260 nM and 1630 nM, respectively. Besides, the “inhibition (INH)” value (in experiment [4]; in the experiment with MDA-MB-231 [5]) was 90% in each case.
Turning to `CCCCCC(=O)N[C@@H](c1ccccc1)[C@@H](O)C(=O)O[C@H]1CC2[C@@H](OC(=O)c3ccccc3)[C@@H]3[C@]4(OC(C)=O)CO[C@@H]4C[C@H](O)[C@@]3(C)[C@H]3OC(C)(C)O[C@@H]3C(=C1C)C2(C)C` (stereo not given in full), the IC50 is 10 nM with MDA-MB-231 [1] and 210 nM in experiment [2].
As to `CC(=O)O[C@@]12CO[C@@H]1C[C@H](O)[C@]1(C)[C@@H]2[C@H](OC(=O)c2ccccc2)C2C[C@H](OC(=O)[C@H](O)[C@@H](NC(=O)c3ccco3)c3ccccc3)C(C)=C([C@@H](O)[C@@H]1O)C2(C)C` (stereo not given in full), the IC50 with MDA-MB-231 [1] is below 1 nM; in the experiment with HepG2, 2020 nM; in experiment [2], 4 nM; in experiment [3], 289 nM. Moreover, the “inhibition (INH)” value (in experiment [4]; in the experiment on MDA-MB-231 [5]) was 90% in each case.
In the case of `CC(=O)O[C@@]12CO[C@@H]1C[C@H](O)[C@]1(C)[C@@H]2[C@H](OC(=O)c2ccccc2)C2C[C@H](OC(=O)[C@H](O)[C@@H](NC(=O)c3ccc(CCl)cc3)c3ccccc3)C(C)=C([C@@H](O)[C@@H]1O)C2(C)C` (stereo not given in full), the IC50 amounted to 30 nM with MDA-MB-231 [1] and 90 nM in experiment [2]. Further, the “inhibition (INH)” value (in experiment [4]; in the experiment with MDA-MB-231 [5]) was 90% each time.
For `CC(=O)O[C@@]12CO[C@@H]1C[C@H](O)[C@]1(C)[C@@H]2[C@H](OC(=O)c2ccccc2)C2C[C@H](OC(=O)[C@H](O)[C@@H](NC(=O)c3ccc(F)cc3)c3ccccc3)C(C)=C([C@@H](O)[C@@H]1O)C2(C)C` (stereo not given in full), the values for the IC50 (in the experiment with MDA-MB-231 [1]; in experiment [2]) were below 1 nM and 20 nM, respectively. For the same molecule, the “inhibition (INH)” value (in experiment [4]; in the experiment on MDA-MB-231 [5]) was 90% throughout.
For `CC(=O)O[C@H]1C(=O)[C@]2(C)[C@@H](OC(C)=O)C[C@H]3OC[C@@]3(OC(C)=O)[C@H]2[C@H](OC(=O)c2ccccc2)C2C[C@H](OC(=O)[C@H](O)[C@@H](NC(=O)c3ccccc3)c3ccccc3)C(C)=C1C2(C)C` (stereo not given in full), the IC50 in the experiment with A549 turned out to be 62 nM.
For `CCCCCC(=O)N[C@@H](c1ccccc1)[C@@H](O)C(=O)O[C@H]1CC2[C@@H](OC(=O)c3ccccc3)[C@@H]3[C@]4(OC(C)=O)CO[C@@H]4C[C@H](O)[C@@]3(C)[C@@H](O)[C@H](O)C(=C1C)C2(C)C` (stereo not given in full), the IC50 in the experiment on MDA-MB-231 [1] was below 1 nM; in experiment [2], 10 nM. Further, the “inhibition (INH)” value (in experiment [4]; with MDA-MB-231 [5]) was 40% throughout.
`CC(=O)O[C@@]12CO[C@@H]1C[C@H](O)[C@]1(C)[C@@H]2[C@H](OC(=O)c2ccccc2)C2C[C@H](OC(=O)[C@H](O)[C@@H](NC(=O)c3cc4ccccc4o3)c3ccccc3)C(C)=C([C@@H](O)[C@@H]1O)C2(C)C` (stereo not given in full): the IC50 was 20 nM with MDA-MB-231 [1] and 70 nM in experiment [2]. Besides, the “inhibition (INH)” value (in experiment [4]; with MDA-MB-231 [5]) was 90% in each case.
In the case of `CC(=O)OC1[C@H](OC(C)=O)C2=C(C)[C@@H](OC(=O)[C@H](O)[C@@H](NC(=O)c3ccccc3)c3ccccc3)CC([C@@H](OC(=O)c3ccccc3)[C@@H]3[C@]4(OC(C)=O)CO[C@@H]4C[C@H](OC(C)=O)[C@@]13C)C2(C)C` (stereo not given in full), the IC50 in experiment [6] stood at 31.5 nM.
`CCCCCC(=O)N[C@@H](c1ccccc1)[C@@H](O)C(=O)O[C@H]1CC2[C@@H](OC(=O)c3ccccc3)[C@@H]3[C@]4(OC(C)=O)CO[C@@H]4C[C@H](OC(C)=O)[C@@]3(C)C(=O)[C@H](OC(C)=O)C(=C1C)C2(C)C` (stereo not given in full): the concentration for half-maximal inhibition (IC50) in the experiment with MDA-MB-231 [1] was determined as 270 nM; in experiment [2] it was 330 nM.
For the molecule `CC(=O)O[C@H]1C(=O)[C@@]2(C)[C@H]([C@H](OC(=O)c3ccccc3)[C@]3(O)C[C@H](OC(=O)[C@H](O)[C@@H](NC(=O)c4ccccc4)c4ccccc4)C(C)=C1C3(C)C)[C@]1(OC(C)=O)CO[C@@H]1C[C@@H]2O` [PACLITAXEL], the IC50 in the experiment with MDA-MB-231 [1] was below 1 nM; with HepG2, 1220 nM; in experiment [2], below 1 nM; in experiment [3], 4290 nM; in experiment [6], 2.8 nM. In addition, the “inhibition (INH)” value (in experiment [4]; in the experiment with MDA-MB-231 [5]) was 40% in each case.
